Reference: publication PMC9273405 (Burns & Trauma, 2022)

Columns and labels:
[1] = test system: full-thickness injury skin wounds in mice; assay: Full-thickness injury skin wound healing in mice; assay type: in vivo, mouse
In short: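 Mice were anaesthetised with 1% pentobarbital sodium (0.1 ml/20 g) and given two round 8 × 8 mm dorsal skin wounds. Wounds were treated topically twice daily with 20 μl of vehicle, peptide (0.5, 5 or 50 nM) or EGF (50 nM). Residual wound area was measured from images as a percentage of initial area. New epidermis and granulation tissue thickness were measured from H&E sections on days 4 and 8. Six mice per group.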

[2] = test system: scald wounds in mice skin; assay: Scald wound repair in mouse skin; assay type: in vivo; conditions: 50 nM; for re-epithelialization rate: scald wound

B1: epidermal growth factor (protein, UniProt P01133 23-1207, looked up)
Pro-epidermal growth factor: PQHWSCPEGTLAGNGNSTCVGPAPFLIFSHGNSIFRIDTEGTNYEQLVVDAGVSVIMDFHYNEKRIYWVDLERQLLQRVFLNGSRQERVCNIEKNVSGMAINWINEEVIWSNQQEGIITVTDMKGNNSHILLSALKYPANVAVDPVERFIFWSSEVAGSLYRADLDGVGVKALLETSEKITAVSLDVLDKRLFWIQYNREGSNSLICSCDYDGGSVHISKHPTQHNLFAMSLFGDRIFYSTWKMKTIWIANKHTGKDMVRINLHSSFVPLGELKVVHPLAQPKAEDDTWEPEQKLCKLRKGNCSSTVCGQDLQSHLCMCAEGYALSRDRKYCEDVNECAFWNHGCTLGCKNTPGSYYCTCPVGFVLLPDGKRCHQLVSCPRNVSECSHDCVLTSEGPLCFCPEGSVLERDGKTCSGCSSPDNGGCSQLCVPLSPVSWECDCFPGYDLQLDEKSCAASGPQPFLLFANSQDIRHMHFDGTDYGTLLSQQMGMVYALDHDPVENKIYFAHTALKWIERANMDGSQRERLIEEGVDVPEGLAVDWIGRRFYWTDRGKSLIGRSDLNGKRSKIITKENISQPRGIAVHPMAKRLFWTDTGINPRIESSSLQGLGRLVIASSDLIWPSGITIDFLTDKLYWCDAKQSVIEMANLDGSKRRRLTQNDVGHPFAVAVFEDYVWFSDWAMPSVMRVNKRTGKDRVRLQGSMLKPSSLVVVHPLAKPGADPCLYQNGGCEHICKKRLGTAWCSCREGFMKASDGKTCLALDGHQLLAGGEVDLKNQVTPLDILSKTRVSEDNITESQHMLVAEIMVSDQDDCAPVGCSMYARCISEGEDATCQCLKGFAGDGKLCSDIDECEMGVPVCPPASSKCINTEGGYVCRCSEGYQGDGIHCLDIDECQLGEHSCGENASCTNTEGGYTCMCAGRLSEPGLICPDSTPPPHLREDDHHYSVRNSDSECPLSHDGYCLHDGVCMYIEALDKYACNCVVGYIGERCQYRDLKWWELRHAGHGQQQKVIVVAVCVVVLVMLLLLSLWGAHYYRTQKLLSKNPKNPYEESSRDVRSRRPADTEDGMSSCPQPWFVVIKEHQDLKNGGQPVAGEDGQAADGSMQPTSWRQEPQLCGMGTEQGCWIPVSSDKGSCPQVMERSFHMPSYGTQTLEGGVEKPHSLLSANPLWQQRALDPPHQMELTQ
modifications: Pro-epidermal growth factor
skin wound healing rate ([1]; 50 nM, 20 μl topical twice a day, day 8 post-operation, n = 6 (vehicle 71 ± 3%)): 87 ± 2% | thickness of new epidermis ([1]; day 4, H&E staining, n = 6 (vehicle 119 ± 7)): 58 ± 2 μm | thickness of granulation tissue ([1]; day 4, H&E staining, n = 6 (vehicle 505 ± 46)): 317 ± 82 μm | thickness of new epidermis ([1]; day 8, H&E staining, n = 6 (vehicle 86 ± 7)): 38 ± 10 μm | thickness of granulation tissue ([1]; day 8, H&E staining, n = 6 (vehicle 982 ± 8)): 719 ± 54 μm | regeneration rate of scald wounds ([2]; 20 μl topical, day 12 after operation, n = 6 (vehicle 40 ± 4%)): 78 ± 5% | re-epithelialization rate ([2]; day 8, H&E staining, n = 6 (vehicle 15 ± 3%)): 38 ± 3% | re-epithelialization rate ([2]; day 12, H&E staining, n = 6 (vehicle 42 ± 2%)): almost complete re-epithelialization
